Active and inactive are the calls of the source. The calls are words filed in the database; no cut-off is given here.
molecular target: T1, Deoxycytidine kinase (Homo sapiens, UniProt P27707); test: Inhibition of human deoxycytidine kinase by lysate filter binding assay; conditions: not given
Target sequence in this assay (P27707 whole entry): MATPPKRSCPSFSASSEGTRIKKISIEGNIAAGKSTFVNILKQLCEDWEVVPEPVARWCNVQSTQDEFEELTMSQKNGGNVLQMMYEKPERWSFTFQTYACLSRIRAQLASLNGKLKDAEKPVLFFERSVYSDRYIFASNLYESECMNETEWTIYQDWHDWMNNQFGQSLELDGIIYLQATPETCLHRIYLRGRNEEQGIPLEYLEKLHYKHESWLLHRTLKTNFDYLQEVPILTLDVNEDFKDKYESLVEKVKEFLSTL

Compound	IC50 [nM]
Cc1cc(Cl)ccc1-c1cccc(C(=O)N[C@H]2CC[C@H](n3cc(F)c(N)nc3=O)C2)c1	21
Nc1nc(=O)n([C@H]2CC[C@H](NS(=O)(=O)c3ccc(Br)cc3)C2)cc1F	2700
COc1ccc(-c2cccc(C(=O)N[C@H]3CC[C@H](n4cc(F)c(N)nc4=O)C3)c2)cc1	30
Nc1nc(=O)n([C@H]2CC[C@H](NS(=O)(=O)c3cccc(-c4cccc(Cl)c4)c3)C2)cc1F	79
Nc1nc(=O)n([C@H]2CC[C@H](NS(=O)(=O)c3cccc(-c4ccccc4Cl)c3)C2)cc1F	45
Nc1nc(=O)n([C@H]2CC[C@H](NS(=O)(=O)c3ccccc3)C2)cc1F	3600
Nc1nc(=O)n([C@H]2CC[C@H](NS(=O)(=O)c3cccc(-c4ccc(Cl)cc4)c3)C2)cc1F	51
N#Cc1ccc(-c2cccc(S(=O)(=O)N[C@H]3CC[C@H](n4cc(F)c(N)nc4=O)C3)c2)cc1	49
Nc1nc(=O)n([C@H]2CC[C@H](NS(=O)(=O)c3cccc(-c4ccccc4)c3)C2)cc1F	120
COc1ccc(-c2cccc(S(=O)(=O)N[C@H]3CC[C@H](n4cc(F)c(N)nc4=O)C3)c2)cc1	64
Nc1nc(=O)n([C@H]2CC[C@H](NC(=O)c3cccc(-c4ccccc4)c3)C2)cc1F	260
Nc1nc(=O)n([C@H]2CC[C@H](NC(=O)c3cccc(-c4ccc(Cl)cc4)c3)C2)cc1F	42
Nc1nc(=O)n([C@H]2CC[C@H](NC(=O)c3cc(-c4cc5ccccc5s4)ccn3)C2)cc1F	1.7
Nc1nc(=O)n([C@H]2CC[C@H](NS(=O)(=O)c3ccc([N+](=O)[O-])cc3)C2)cc1F	3200
Cc1cc(Cl)ccc1-c1cccc(S(=O)(=O)N[C@H]2CC[C@H](n3cc(F)c(N)nc3=O)C2)c1	21
Nc1nc(=O)n([C@H]2CC[C@H](NS(=O)(=O)c3cccc(-c4ccc(C(=O)O)cc4)c3)C2)cc1F	15300
Nc1nc(=O)n([C@H]2CC[C@H](NS(=O)(=O)c3cccc(-c4ccc(Cl)cc4Cl)c3)C2)cc1F	21
Nc1nc(=O)n([C@H]2CC[C@H](NS(=O)(=O)c3ccc(-c4ccccc4)cc3)C2)cc1F	350
Nc1nc(=O)n([C@H]2CC[C@H](NC(=O)c3cccc(-c4cccc(Cl)c4)c3)C2)cc1F	23
NC(=O)c1ccc(-c2cccc(S(=O)(=O)N[C@H]3CC[C@H](n4cc(F)c(N)nc4=O)C3)c2)cc1	89
Nc1nc(=O)n([C@H]2CC[C@H](NS(=O)(=O)c3cccc(Br)c3)C2)cc1F	1900
Cc1ccc(-c2cccc(S(=O)(=O)N[C@H]3CC[C@H](n4cc(F)c(N)nc4=O)C3)c2)cc1	110
CS(=O)(=O)c1ccc(-c2cccc(S(=O)(=O)N[C@H]3CC[C@H](n4cc(F)c(N)nc4=O)C3)c2)cc1	63

test system: not listed separately; test: AUC ((0 to infinity)) in mouse at 10 mg/kg, po; format: ADME, organism-based; set-up: time infinity, dose 10 mg/kg, route oral; conditions: plasma
How it was run: (§1)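 Mouse PK: single doses of 10 mpk po and 1 mpk iv, with blood sampled to measure compound levels. Clearance and volume came from the iv dose. AUC to infinity, Cmax and other parameters came from the po dosing data.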

Compound	AUC(0-inf) [µM·h]
Cc1cc(Cl)ccc1-c1cccc(C(=O)N[C@H]2CC[C@H](n3cc(F)c(N)nc3=O)C2)c1	10.8
COc1ccc(-c2cccc(C(=O)N[C@H]3CC[C@H](n4cc(F)c(N)nc4=O)C3)c2)cc1	3.8
Nc1nc(=O)n([C@H]2CC[C@H](NS(=O)(=O)c3cccc(-c4ccc(Cl)cc4)c3)C2)cc1F	5.2
COc1ccc(-c2cccc(S(=O)(=O)N[C@H]3CC[C@H](n4cc(F)c(N)nc4=O)C3)c2)cc1	0.6
Nc1nc(=O)n([C@H]2CC[C@H](NC(=O)c3cccc(-c4ccc(Cl)cc4)c3)C2)cc1F	15.8
Nc1nc(=O)n([C@H]2CC[C@H](NC(=O)c3cc(-c4cc5ccccc5s4)ccn3)C2)cc1F	22
Cc1cc(Cl)ccc1-c1cccc(S(=O)(=O)N[C@H]2CC[C@H](n3cc(F)c(N)nc3=O)C2)c1	2.3

test system: not listed separately; test: Cmax in mouse at 10 mg/kg, po; format: ADME, organism-based; set-up: dose 10 mg/kg, route oral; conditions: in vivo; how it was run: as §1

Compound	Cmax [µM]
Cc1cc(Cl)ccc1-c1cccc(C(=O)N[C@H]2CC[C@H](n3cc(F)c(N)nc3=O)C2)c1	10.1
COc1ccc(-c2cccc(C(=O)N[C@H]3CC[C@H](n4cc(F)c(N)nc4=O)C3)c2)cc1	3.4
Nc1nc(=O)n([C@H]2CC[C@H](NS(=O)(=O)c3cccc(-c4ccc(Cl)cc4)c3)C2)cc1F	1
COc1ccc(-c2cccc(S(=O)(=O)N[C@H]3CC[C@H](n4cc(F)c(N)nc4=O)C3)c2)cc1	0.3
Nc1nc(=O)n([C@H]2CC[C@H](NC(=O)c3cccc(-c4ccc(Cl)cc4)c3)C2)cc1F	16.2
Nc1nc(=O)n([C@H]2CC[C@H](NC(=O)c3cc(-c4cc5ccccc5s4)ccn3)C2)cc1F	7.4
Cc1cc(Cl)ccc1-c1cccc(S(=O)(=O)N[C@H]2CC[C@H](n3cc(F)c(N)nc3=O)C2)c1	1.5

test system: not listed separately; test: Half life in mouse at 10 mg/kg, po; format: ADME, organism-based; set-up: dose 10 mg/kg, route oral; conditions: in vivo; how it was run: as §1

Compound	half-life [h]
Cc1cc(Cl)ccc1-c1cccc(C(=O)N[C@H]2CC[C@H](n3cc(F)c(N)nc3=O)C2)c1	1.3
COc1ccc(-c2cccc(C(=O)N[C@H]3CC[C@H](n4cc(F)c(N)nc4=O)C3)c2)cc1	1.6
Nc1nc(=O)n([C@H]2CC[C@H](NS(=O)(=O)c3cccc(-c4ccc(Cl)cc4)c3)C2)cc1F	2.1
COc1ccc(-c2cccc(S(=O)(=O)N[C@H]3CC[C@H](n4cc(F)c(N)nc4=O)C3)c2)cc1	1.2
Nc1nc(=O)n([C@H]2CC[C@H](NC(=O)c3cccc(-c4ccc(Cl)cc4)c3)C2)cc1F	0.8
Nc1nc(=O)n([C@H]2CC[C@H](NC(=O)c3cc(-c4cc5ccccc5s4)ccn3)C2)cc1F	1.5
Cc1cc(Cl)ccc1-c1cccc(S(=O)(=O)N[C@H]2CC[C@H](n3cc(F)c(N)nc3=O)C2)c1	1.6

test system: not listed separately; test: Tmax in mouse at 10 mg/kg, po; format: ADME, organism-based; set-up: dose 10 mg/kg, route oral; conditions: in vivo; how it was run: as §1

Compound	Tmax [h]
Cc1cc(Cl)ccc1-c1cccc(C(=O)N[C@H]2CC[C@H](n3cc(F)c(N)nc3=O)C2)c1	0.3
COc1ccc(-c2cccc(C(=O)N[C@H]3CC[C@H](n4cc(F)c(N)nc4=O)C3)c2)cc1	0.3
Nc1nc(=O)n([C@H]2CC[C@H](NS(=O)(=O)c3cccc(-c4ccc(Cl)cc4)c3)C2)cc1F	2
COc1ccc(-c2cccc(S(=O)(=O)N[C@H]3CC[C@H](n4cc(F)c(N)nc4=O)C3)c2)cc1	0.8
Nc1nc(=O)n([C@H]2CC[C@H](NC(=O)c3cccc(-c4ccc(Cl)cc4)c3)C2)cc1F	0.3
Nc1nc(=O)n([C@H]2CC[C@H](NC(=O)c3cc(-c4cc5ccccc5s4)ccn3)C2)cc1F	0.6
Cc1cc(Cl)ccc1-c1cccc(S(=O)(=O)N[C@H]2CC[C@H](n3cc(F)c(N)nc3=O)C2)c1	0.3

test system: not listed separately; test: Bioavailability in mouse at 10 mg/kg, po; format: ADME, organism-based; conditions: in vivo; how it was run: as §1

Compound	bioavailability [%]
Cc1cc(Cl)ccc1-c1cccc(C(=O)N[C@H]2CC[C@H](n3cc(F)c(N)nc3=O)C2)c1	58
COc1ccc(-c2cccc(C(=O)N[C@H]3CC[C@H](n4cc(F)c(N)nc4=O)C3)c2)cc1	17
COc1ccc(-c2cccc(S(=O)(=O)N[C@H]3CC[C@H](n4cc(F)c(N)nc4=O)C3)c2)cc1	9
Nc1nc(=O)n([C@H]2CC[C@H](NC(=O)c3cccc(-c4ccc(Cl)cc4)c3)C2)cc1F	12
Nc1nc(=O)n([C@H]2CC[C@H](NC(=O)c3cc(-c4cc5ccccc5s4)ccn3)C2)cc1F	42
Cc1cc(Cl)ccc1-c1cccc(S(=O)(=O)N[C@H]2CC[C@H](n3cc(F)c(N)nc3=O)C2)c1	15

test system: not listed separately; test: Terminal volume of distribution in mouse at 1 mg/kg, iv; format: ADME, organism-based; set-up: dose 1 mg/kg, route intravenous; conditions: in vivo, read-out: Vz; how it was run: as §1

Compound	Vd [L/kg]
Cc1cc(Cl)ccc1-c1cccc(C(=O)N[C@H]2CC[C@H](n3cc(F)c(N)nc3=O)C2)c1	1.6
COc1ccc(-c2cccc(C(=O)N[C@H]3CC[C@H](n4cc(F)c(N)nc4=O)C3)c2)cc1	1.3
Nc1nc(=O)n([C@H]2CC[C@H](NS(=O)(=O)c3cccc(-c4ccc(Cl)cc4)c3)C2)cc1F	16
COc1ccc(-c2cccc(S(=O)(=O)N[C@H]3CC[C@H](n4cc(F)c(N)nc4=O)C3)c2)cc1	4.4
Nc1nc(=O)n([C@H]2CC[C@H](NC(=O)c3cccc(-c4ccc(Cl)cc4)c3)C2)cc1F	0.2
Nc1nc(=O)n([C@H]2CC[C@H](NC(=O)c3cc(-c4cc5ccccc5s4)ccn3)C2)cc1F	0.8
Cc1cc(Cl)ccc1-c1cccc(S(=O)(=O)N[C@H]2CC[C@H](n3cc(F)c(N)nc3=O)C2)c1	3

test system: not listed separately; test: Clearance in mouse at 1 mg/kg, iv; format: ADME, organism-based; set-up: dose 1 mg/kg, route intravenous; conditions: in vivo; how it was run: as §1

Compound	clearance [mL/min/kg]
Cc1cc(Cl)ccc1-c1cccc(C(=O)N[C@H]2CC[C@H](n3cc(F)c(N)nc3=O)C2)c1	20
COc1ccc(-c2cccc(C(=O)N[C@H]3CC[C@H](n4cc(F)c(N)nc4=O)C3)c2)cc1	18
Nc1nc(=O)n([C@H]2CC[C@H](NS(=O)(=O)c3cccc(-c4ccc(Cl)cc4)c3)C2)cc1F	140
COc1ccc(-c2cccc(S(=O)(=O)N[C@H]3CC[C@H](n4cc(F)c(N)nc4=O)C3)c2)cc1	63
Nc1nc(=O)n([C@H]2CC[C@H](NC(=O)c3cccc(-c4ccc(Cl)cc4)c3)C2)cc1F	3
Nc1nc(=O)n([C@H]2CC[C@H](NC(=O)c3cc(-c4cc5ccccc5s4)ccn3)C2)cc1F	7
Cc1cc(Cl)ccc1-c1cccc(S(=O)(=O)N[C@H]2CC[C@H](n3cc(F)c(N)nc3=O)C2)c1	23

test system: Liver microsomes; test: Stability in human liver microsomes; format: ADME, Microsome; conditions: not given

Compound	Stability
Nc1nc(=O)n([C@H]2CC[C@H](NC(=O)c3cc(-c4cc5ccccc5s4)ccn3)C2)cc1F	Stable

test system: not listed separately; test: Stability in mouse liver microsomes; format: ADME, Microsome; conditions: not given

Compound	Stability
Nc1nc(=O)n([C@H]2CC[C@H](NC(=O)c3cc(-c4cc5ccccc5s4)ccn3)C2)cc1F	Stable

molecular target: Deoxycytidine kinase (Mus musculus, UniProt P43346); test: Inhibition of deoxycytidine kinase in anti CD3 and anti CD28 -stimulated mouse T cells assessed as reduction in [3H]deoxycitidine incorporation; format: cell-based, T-cell; conditions: not given
Sequence (P43346 whole entry): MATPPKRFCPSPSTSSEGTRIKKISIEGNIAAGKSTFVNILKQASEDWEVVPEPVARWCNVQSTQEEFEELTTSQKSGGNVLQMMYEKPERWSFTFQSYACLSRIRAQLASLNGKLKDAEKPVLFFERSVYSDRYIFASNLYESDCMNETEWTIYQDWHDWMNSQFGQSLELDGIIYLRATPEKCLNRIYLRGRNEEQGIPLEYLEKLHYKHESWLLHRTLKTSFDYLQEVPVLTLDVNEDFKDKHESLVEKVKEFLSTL

Compound	EC50 [nM]
Nc1nc(=O)n([C@H]2CC[C@H](NC(=O)c3cc(-c4cc5ccccc5s4)ccn3)C2)cc1F	17

molecular target: T1, Deoxycytidine kinase; test: Inhibition of deoxycytidine kinase in anti CD3 and anti CD28 -stimulated human T cells assessed as reduction in [3H]deoxycitidine incorporation; format: cell-based, T-cell; conditions: not given
Target sequence in this assay (P27707 whole entry): as the sequence (P27707 whole entry) above

Compound	EC50 [nM]
Nc1nc(=O)n([C@H]2CC[C@H](NC(=O)c3cc(-c4cc5ccccc5s4)ccn3)C2)cc1F	90

molecular target: T1, Deoxycytidine kinase; test: Inhibition of deoxycytidine kinase in anti CD3 and anti CD28 -stimulated human T cells assessed as reduction in deoxythymidine incorporation; format: cell-based; conditions: T-cell
Target sequence in this assay (P27707 whole entry, looked up): as the sequence (P27707 whole entry) above

Compound	Activity
Nc1nc(=O)n([C@H]2CC[C@H](NC(=O)c3cc(-c4cc5ccccc5s4)ccn3)C2)cc1F	inactive

molecular target: Deoxycytidine kinase (Mus musculus) (UniProt P43346); test: Inhibition of deoxycytidine kinase in anti CD3 and anti CD28 -stimulated mouse T cells assessed as reduction in deoxythymidine incorporation; format: cell-based; conditions: T-cell
Sequence (P43346 whole entry, looked up): as the sequence (P43346 whole entry) above

Compound	Activity
Nc1nc(=O)n([C@H]2CC[C@H](NC(=O)c3cc(-c4cc5ccccc5s4)ccn3)C2)cc1F	inactive

test system: Mus musculus; test: Inhibition of deoxycytidine kinase in anti CD3 -stimulated mouse assessed as reduction in [3H]deoxycytidine incorporation at 100 mg/kg, po treated 1 day before, day 0 and day 1 after anti CD3 challenge measured on day 2; format: functional, organism-based; set-up: dose 100 mg/kg; conditions: not given
How it was run: (§2)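 In vivo mouse dCK inhibition. Compound was given by oral gavage on day -1, day 0 and day 1. Anti-CD3 (0.5 µg/g body wt) was given ip on day 0, after the second dose. […] (100 µCi/animal) was given ip on day 1. Spleens were harvested on day 2 and dissociated into single-cell suspensions normalized to 30 mg/ml by spleen weight. Aliquots were filtered onto glass fibre and counted by liquid scintillation. n = 6-8 mice per group; controls were vehicle and no anti-CD3.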

Compound	Activity
Nc1nc(=O)n([C@H]2CC[C@H](NC(=O)c3cc(-c4cc5ccccc5s4)ccn3)C2)cc1F	Active

test system: Mus musculus; test: Inhibition of deoxycytidine kinase in anti CD3 -stimulated po dosed mouse assessed as reduction in [3H]deoxycytidine incorporation treated 1 day before, day 0 and day 1 after anti CD3 challenge measured on day 2; format: functional, organism-based; conditions: not given; how it was run: as §2

Compound	Activity
Nc1nc(=O)n([C@H]2CC[C@H](NC(=O)c3cc(-c4cc5ccccc5s4)ccn3)C2)cc1F	Dose-dependent effect

Reference: ChEMBL document CHEMBL1154362, “Lead optimization and structure-based design of potent and bioavailable deoxycytidine kinase inhibitors” (Bioorg Med Chem Lett, 2009)
